Experimental data as given in PubChem BioAssay.
Activity calls are given as the source filed them.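 How the source made its calls, unless noted: active means NADPH fluorescence slope more negative than the mean of all samples by about 3 SD, 99.7% confidence; inactive means the rest.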

Tests used:
[1] = inhibitors of TNFa-induced NFkB p65 translocation, primary screen, imaging, HUVEC, MLSMR starter and 10KST1 sets (AID 438;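 active means inhibition above 20% together with a positive visual image hit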;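 further: compound added about 3h40 before a 20 min TNFalpha stimulation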;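 on inhibition: signal is the nuclear over cytoplasmic p65 intensity ratio per well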); settings: HUVEC TNFa-induced p65 nuclear translocation; cell count: measured here: nuclei count (cytotoxicity indicator), at 2.08 µM; inhibition: at 2 µM, stronger effect = higher value, 0% TNFa-plus-vehicle, 100% no-TNFa wells
[2] = reduction of polyQ htt aggregates in cells – imaging, exon1htt(103Q)mCFP cells, high-content imaging, primary screen (AID 483;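 active means visual image review flags a hit and inhibition of aggregation exceeds 20%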;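 further: compound exposure lasted 3 days before fixation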;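 on nuclei count: percent of the per-plate median nuclei count of sample wells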); settings: exon1htt(103Q)mCFP cell line, aggregate imaging, at 2 µM; inhibition of aggregation: stronger effect = higher value; nuclei count: measured here: cell count, toxicity
[3] = endothelial E-selectin expression blockers – imaging, HUVEC, immunofluorescence, MLSMR starter and 10KST1 sets, primary screen (AID 487;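 active means visually confirmed hit in the image check and inhibition above 20%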;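 on inhibition: signal is fraction of cell area covered by stained E-selectin grains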;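 on nuclei count: 100% = median nuclei count of all wells on the same plate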); settings: HUVEC TNFalpha-induced E-selectin immunofluorescence imaging, at 2 µM; inhibition: stronger effect = higher value; nuclei count: measured here: cell number, toxicity
[4] = target: Voltage-gated potassium channel subunit beta-2 (Rattus norvegicus) (UniProt P62483); assay: inhibitors of rat Kvbeta2 reductase activity – biochemical, NADPH fluorescence, primary screen (AID 622;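 active means fluorescence slope higher than the sample average by over 3 SD, cut at about -0.22 in these data, passing the limit was not always enough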;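 further: slope of raw intensity against log time taken from 70 to 1610 s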); settings: recombinant KvBeta, 4-cyanobenzaldehyde reduction, at 10 µM, stronger effect = higher value
Sequence of Voltage-gated potassium channel subunit beta-2 (Rattus norvegicus) (P62483 whole entry, looked up): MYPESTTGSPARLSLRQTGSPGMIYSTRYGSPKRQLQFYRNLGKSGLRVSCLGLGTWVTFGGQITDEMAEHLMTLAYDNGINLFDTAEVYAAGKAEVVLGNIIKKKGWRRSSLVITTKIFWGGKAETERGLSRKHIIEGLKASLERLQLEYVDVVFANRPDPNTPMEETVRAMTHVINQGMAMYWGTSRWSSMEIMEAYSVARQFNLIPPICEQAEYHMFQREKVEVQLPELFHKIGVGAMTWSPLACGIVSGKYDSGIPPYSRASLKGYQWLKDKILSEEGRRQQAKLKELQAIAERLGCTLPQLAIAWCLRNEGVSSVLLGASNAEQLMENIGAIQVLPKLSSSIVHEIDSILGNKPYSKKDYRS

[5] = target: Voltage-gated potassium channel subunit beta-2 (Rattus norvegicus) (UniProt P62483); assay: enhancers of rat Kvbeta2 NADPH turnover – biochemical, NADPH fluorescence, primary screen (AID 623); settings: Recombinant KvBeta, NADPH fluorescence decrease slope, 10 min; at 10 µM; stronger effect = lower value;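 further: fluorescence intensity change per second fitted from 20 to 320 s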
[6] = target: Muscarinic acetylcholine receptor M4 (Homo sapiens) (UniProt P08173); assay: M4-linked GIRK flux change, two-sided – cell-based, HEK293 M4/GIRK, thallium flux, BTC-AM, M4 allosteric agonist project, primary screen (AID 625;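 active means fluorescence slope after compound addition differing from the mean of all tested samples at 99.7% confidence, mostly higher but some lower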;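 further: thallium influx through GIRK channels coupled to M4 in HEK293 cells with BTC-AM dye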); settings: at 10 µM, actives lie on both sides
Sequence of Muscarinic acetylcholine receptor M4 (Homo sapiens) (P08173 whole entry, looked up): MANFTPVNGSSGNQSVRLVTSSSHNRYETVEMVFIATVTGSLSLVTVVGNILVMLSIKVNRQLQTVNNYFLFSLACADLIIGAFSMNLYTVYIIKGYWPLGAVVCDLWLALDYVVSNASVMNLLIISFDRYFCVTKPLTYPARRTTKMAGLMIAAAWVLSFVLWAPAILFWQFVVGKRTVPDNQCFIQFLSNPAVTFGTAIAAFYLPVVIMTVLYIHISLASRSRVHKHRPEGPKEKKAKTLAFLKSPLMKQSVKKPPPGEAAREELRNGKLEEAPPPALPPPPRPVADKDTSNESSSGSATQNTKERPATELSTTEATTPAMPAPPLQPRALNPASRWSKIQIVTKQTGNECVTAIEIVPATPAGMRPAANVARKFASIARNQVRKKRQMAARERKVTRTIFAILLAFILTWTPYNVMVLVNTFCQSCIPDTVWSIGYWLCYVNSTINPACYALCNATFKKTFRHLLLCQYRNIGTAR
Outline: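 Material – HEK293 cells with M4 receptor and GIRK channels · Buffer or medium – pH 7.3 thallium assay buffer · Doses – one dose, 10 µM final · Timing – cells overnight at 37 °C, BTC-AM loading 1 h, reads 2 min total · Measured by – kinetic fluorescence with BTC-AM dye · Controls – carbachol and DMSO controls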

[7] = blockers of RIG-like receptor reporter activation – cell-based, Sendai virus stimulus, luciferase, 10K MLSCN set, TLR/RLR signaling modifier project, primary screen (AID 602276;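 active means inhibition at or above 50% at 10 µM; inactive means inhibition below 50%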;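 further: firefly luciferase from ISG56 promoter only with Renilla not read in this screen; 0% = Sendai virus plus DMSO and 100% = medium plus DMSO without virus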); settings: HEK293 RL24 IRF3 luciferase reporter, at 10 µM, stronger effect = higher value
[8] = TLR3 IRF3 reporter activation blockers – cell-based, poly I:C stimulus, luciferase, 10K MLSCN set, primary screen (AID 602277;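 active means inhibition of the reporter signal at or above 50%; inactive means inhibition below 50%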); settings: HEK293-TLR3 RL24 IRF3 luciferase reporter, at 10 µM, stronger effect = higher value

| Structure (SMILES) | cell count [1] | inhibition [1] | inhibition of aggregation [2] | nuclei count [2] | inhibition [3] | nuclei count [3] | fluorescence slope [4] | NADPH fluorescence slope [5] | fluorescence slope [6] | inhibition [7] | inhibition [8] |
| --- | --- | --- | --- | --- | --- | --- | --- | --- | --- | --- | --- |
| COc1nc(OC)nc(N2CCC(C(=O)NC3CCCCCC3)CC2)n1 | 462 | 7.8% (inactive) | 6.7% (inactive) | 87.3% | -6% (inactive) | 110% | -0.469 (inactive) | 6.4e-05 (inactive) | 0.00646 (inactive) | -10% (inactive) | -8.66% (inactive) |
| CCOC(=O)c1nnn(CC(=O)Nc2cccc(OC)c2)c1C(=O)OCC | 395 | 8% (inactive) | 20.4% (inactive) | 89% | -10.7% (inactive) | 106% | -0.416 (inactive) | -3.9e-05 (inactive) | 0.00731 (inactive) | 9.94% (inactive) | 14.1% (inactive) |
| CCOC(=O)c1sc(NC(=O)CSc2nc3c(cc2C#N)CCC3)c(C#N)c1C | 775 | -6.4% (inactive) | -2.5% (inactive) | 94.5% | -140% (inactive) | 140% | -0.457 (inactive) | 2.2e-05 (inactive) | 0.00501 (inactive) | 18.5% (inactive) | 18.8% (inactive) |
| Cc1cc(C)cc(NC(=O)N2CCC(c3nc4ccccc4o3)CC2)c1 | 405 | 7.5% (inactive) | -19.5% (inactive) | 94.7% | -66.7% (inactive) | 110% | -0.494 (inactive) | 0.00013 (inactive) | 0.00524 (inactive) | 13.6% (inactive) | 18.7% (inactive) |
| CC(NC(=O)c1ccco1)C(c1cccs1)N1CCN(c2ccc(F)cc2)CC1 (centres undefined) | 519 | -0.2% (inactive) | -0.1% (inactive) | 82% | -22.2% (inactive) | 114% | -0.489 (inactive) | 0.000157 (inactive) | 0.00654 (inactive) | 11.9% (inactive) | 12.2% (inactive) |
| CCn1c(SCC(=O)NCCc2ccc(Cl)cc2)nnc1-c1cccs1 | 616 | 6.9% (inactive) | 25.3% (inactive) | 69.4% | -11.2% (inactive) | 106% | -0.572 (inactive) | -5e-05 (inactive) | 0.00799 (inactive) | -15.7% (inactive) | -13.3% (inactive) |
| CCCn1c(NCc2cc(C)ccc2O)nc2ccccc21 | 369 | 1.4% (inactive) | 4.3% (inactive) | 82.1% | -16.5% (inactive) | 49.2% | -0.522 (inactive) | 6.3e-06 (inactive) | 0.00499 (inactive) | 18.7% (inactive) | 19.5% (inactive) |
| COc1ccccc1NC1=NC2(CCCC2)N=C(N)N1 | 313 | -9.5% (inactive) | -26.7% (inactive) | 115% | 18% (inactive) | 124% | -0.569 (inactive) | -6.5e-06 (inactive) | 0.00551 (inactive) | 7.65% (inactive) | 19.3% (inactive) |
| CCCCC(c1nnnn1C1CCCC1)N1CCN(C2CCCCC2)CC1 (centres undefined) | 625 | -40.8% (inactive) | -12% (inactive) | 100% | -57.4% (inactive) | 111% | -0.314 (inactive) | -3.5e-05 (inactive) | 0.00481 (inactive) | 10% (inactive) | 39.4% (inactive) |
| Cc1noc(C)c1S(=O)(=O)N1CCC(C(=O)Nc2ccccn2)CC1 | 281 | -5.2% (inactive) | -0.6% (inactive) | 96.1% | -46% (inactive) | 128% | -0.404 (inactive) | 3.5e-05 (inactive) | 0.00606 (inactive) | 13.8% (inactive) | 21.1% (inactive) |
| Cc1onc(-c2ccccc2)c1C(=O)Nc1ccnn1C1CCCCC1 | 387 | 1.4% (inactive) | 0.6% (inactive) | 94.4% | 8.4% (inactive) | 81.7% | -0.367 (inactive) | -8.4e-05 (inactive) | 0.00689 (inactive) | 9.16% (inactive) | 18.3% (inactive) |
| C=CCOc1cccc(C2/C(=C(\O)c3ccc(F)cc3)C(=O)C(=O)N2CCN(C)C)c1 (centres undefined) | 699 | -12.1% (inactive) | 20.1% (inactive) | 82.8% | 33.3% (inactive) | 99.1% | -0.493 (inactive) | -0.000177 (inactive) | 0.00287 (inactive) | 8.26% (inactive) | 15.2% (inactive) |
| O=C(c1noc2c1CCc1ccccc1-2)N1CCOCC1 | 234 | -5.4% (inactive) | 18.9% (inactive) | 90.2% | -35.7% (inactive) | 120% | -0.572 (inactive) | 2.9e-06 (inactive) | 0.0064 (inactive) | -5.37% (inactive) | -37.8% (inactive) |
| O=C(O)CCc1ccc(-c2cccs2)n1NC(=O)c1ccco1 | 719 | 3.6% (inactive) | -10.1% (inactive) | 107% | -93.6% (inactive) | 132% | -0.463 (inactive) | 1.5e-05 (inactive) | 0.00473 (inactive) | 20.8% (inactive) | 17.9% (inactive) |
